Experimental data: ChEMBL document CHEMBL1135670, “Discovery of 8-hydroxyadenines as a novel type of interferon inducer” (2002)

How the values were obtained:
[1] = species: Mus musculus; assay: Minimum effective concentration required for more than 1 IU/mL induction of IFN using mice spleen cells; assay type: functional; conditions: read-out: MEC
Method in brief: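 Mouse spleen cells incubated with compound; IFN released into medium measured in IU/mL. Value is the minimum effective concentration, the lowest concentration giving more than 1 IU/mL IFN.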

[2] = tested on: Mus musculus; assay: Minimum effective dose required for more than 100 IU/mL induction of IFN using mice after peroral administration.; assay type: functional; conditions: po, read-out: MED
Method in brief: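 Compound dosed orally to mice; IFN measured in plasma in IU/mL. Value is the minimum effective dose in mg/kg, the lowest dose giving more than 100 IU/mL IFN.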

Row | Compound | minimal effective concentration [1] [µM] | minimal effective dose [2] [mg/kg]
1 | CCCCCNc1nc(N)c2nc(O)n(Cc3ccccc3)c2n1 | 0.1 | 0.3
2 | CCc1nc(N)c2nc(O)n(Cc3ccccc3)c2n1 | 1 | 3
3 | Nc1nc(SCc2ccccc2)nc2c1nc(O)n2Cc1ccccc1 | 0.1 | > 1
4 | CNc1nc(N)c2nc(O)n(Cc3ccccc3)c2n1 | 1 | –
5 | Nc1nc(N)c2nc(O)n(Cc3ccccc3)c2n1 | 10 | –
6 | Nc1ncnc2c1nc(O)n2C1CCCC1 | > 10 | –
7 | CCCCn1c(O)nc2c(N)ncnc21 | > 10 | –
8 | NNc1nc2c(N)ncnc2n1Cc1ccccc1 | > 10 | –
9 | CCCOc1nc(N)c2nc(O)n(Cc3ccccc3)c2n1 | 0.01 | 0.3
10 | Nc1ncnc2c1ncn2Cc1ccccc1 [9-BENZYL-9H-ADENINE] | > 10 | –
11 | COc1ccc(Cn2c(O)nc3c(N)ncnc32)cc1 | 10 | –
12 | CCCCc1nc(N)c2nc(O)n(Cc3ccccc3)c2n1 | 0.03 | 0.3
13 | CCOc1nc(N)c2nc(O)n(Cc3ccccc3)c2n1 | 0.1 | 0.3
14 | COc1nc(N)c2nc(O)n(Cc3ccccc3)c2n1 | 0.1 | > 1
15 | Nc1ncnc2c1nc(O)n2-c1ccccc1 | > 10 | –
16 | COc1cccc(Cn2c(O)nc3c(N)ncnc32)c1 | 10 | –
17 | Nc1ncnc2[nH]c(O)nc12 | > 10 | –
18 | Cc1ccc(Cn2c(O)nc3c(N)ncnc32)cc1 | 10 | –
19 | Nc1ncnc2c1nc(S)n2Cc1ccccc1 | 10 | > 30
20 | CCCCCOc1nc(N)c2nc(O)n(Cc3ccccc3)c2n1 | 0.01 | 0.3
21 | CCCNc1nc(N)c2nc(O)n(Cc3ccccc3)c2n1 | 0.1 | 1
22 | Nc1ncnc2c1nc(Cl)n2Cc1ccccc1 | > 10 | –
23 | CCSc1nc(N)c2nc(O)n(Cc3ccccc3)c2n1 | 0.1 | 0.1
24 | Nc1ncnc2c1nc(I)n2Cc1ccccc1 | > 10 | –

Row | Compound | minimal effective concentration [1] [µM] | minimal effective dose [2] [mg/kg]
25 | CCCCOc1nc(N)c2[nH]c(=O)n(Cc3ccccc3)c2n1 | 0.001 | 0.1
26 | Cc1nc(N)c2nc(O)n(Cc3ccccc3)c2n1 | 1 | 3
27 | Nc1ncnc2c1nc(O)n2Cc1ccc(F)cc1 | 10 | 30
28 | Nc1ncnc2c1nc(Br)n2Cc1ccccc1 | > 10 | –
29 | Nc1nc(-c2ccccc2)nc2c1nc(O)n2Cc1ccccc1 | 10 | > 30
30 | CCNc1nc(N)c2nc(O)n(Cc3ccccc3)c2n1 | 1 | –
31 | Nc1ncnc2c1nc(O)n2Cc1cccc2ccccc12 | 10 | –
32 | Nc1ncnc2c1nc(O)n2Cc1ccccc1 | 10 | 30
33 | CSc1nc(N)c2nc(O)n(Cc3ccccc3)c2n1 | 0.1 | 0.1
34 | COc1ccccc1Cn1c(O)nc2c(N)ncnc21 | 10 | –
35 | CCCCNc1nc(N)c2nc(O)n(Cc3ccccc3)c2n1 | 0.1 | 0.1
36 | COc1nc2c(N)ncnc2n1Cc1ccccc1 | > 10 | –
37 | Nc1nc(S)nc2c1nc(O)n2Cc1ccccc1 | 10 | –
38 | CCCCSc1nc(N)c2nc(O)n(Cc3ccccc3)c2n1 | 0.01 | 0.3
39 | CCCCCSc1nc(N)c2nc(O)n(Cc3ccccc3)c2n1 | 10 | 1
40 | CC(C)Cn1cnc2c(N)nc3ccccc3c21 [IMIQUIMOD] | 1 | 3
41 | Nc1ncnc2c1nc(O)n2Cc1ccc(Cl)cc1 | 10 | 30
42 | Cc1nc2c(N)ncnc2n1Cc1ccccc1 | > 10 | –
43 | CCCSc1nc(N)c2nc(O)n(Cc3ccccc3)c2n1 | 0.01 | 0.1
44 | CSc1nc2c(N)ncnc2n1Cc1ccccc1 | > 10 | –
45 | Nc1ncnc2c1nc(O)n2CCc1ccccc1 | > 10 | –
46 | Nc1nc(O)nc2c1nc(O)n2Cc1ccccc1 | 0.1 | 1
47 | CCCC[S+]([O-])c1nc(N)c2nc(O)n(Cc3ccccc3)c2n1 (centres undefined) | 0.01 | 1
48 | CCCc1nc(N)c2nc(O)n(Cc3ccccc3)c2n1 | 1 | 3
